High-throughput results: PubChem BioAssay, Broad Institute
An excerpt weighted towards active compounds, which were near 2.8% of everything screened.
DENV2 CPE: inhibitors of DENV2 cytopathic effect, primary screen, cell-based, plate reader, single concentration | DENV2-infected cells, cytopathic effect rescue | CPE inhibition, % at 9.99 µM | actives 1.7% (n = 350,000); in the data active = CPE inhibition above about 20%, passing the limit was not always enough; inconclusive = no clear call, values can overlap the other calls; tested in BHK-21 cells
E-selectin induc: E-selectin induction in HUVECs, primary screen, imaging, HUVEC, immunofluorescence imaging, single point | P16581 | normalized: neutral wells 0, TNF-alpha wells 100 | actives 0.37% (n = 260,000) | activation, % at 7.58 µM;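 active = mean E-selectin-positive cell signal at least 10% of the positive control, reached in at least 60% of replicates, without over 20% cell loss; inconclusive = no rule given, readout overlaps actives, possibly toxicity-flagged; inactive = the rest, including those meeting only one limit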
Target sequence (P16581 whole entry, looked up): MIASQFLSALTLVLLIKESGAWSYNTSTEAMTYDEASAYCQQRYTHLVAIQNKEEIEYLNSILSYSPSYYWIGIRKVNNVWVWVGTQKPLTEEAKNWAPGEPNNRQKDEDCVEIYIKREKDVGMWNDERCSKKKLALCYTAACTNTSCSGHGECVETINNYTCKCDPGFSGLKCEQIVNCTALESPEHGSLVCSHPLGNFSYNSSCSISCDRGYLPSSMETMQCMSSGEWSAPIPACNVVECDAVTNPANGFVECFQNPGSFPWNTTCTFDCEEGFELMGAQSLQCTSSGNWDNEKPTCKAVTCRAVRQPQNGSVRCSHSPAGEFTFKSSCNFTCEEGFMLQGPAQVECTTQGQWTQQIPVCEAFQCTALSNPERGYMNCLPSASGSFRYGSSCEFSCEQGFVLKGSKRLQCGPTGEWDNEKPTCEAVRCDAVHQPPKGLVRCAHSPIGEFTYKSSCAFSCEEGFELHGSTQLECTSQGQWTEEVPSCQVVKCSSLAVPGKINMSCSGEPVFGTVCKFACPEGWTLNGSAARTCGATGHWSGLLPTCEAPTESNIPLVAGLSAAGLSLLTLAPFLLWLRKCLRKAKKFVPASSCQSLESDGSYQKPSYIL
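Material: HUVEC primary endothelial cells; Amount: 3,000 cells per well; Dosing: single concentration; Medium: EGM-2 growth medium on 0.1% gelatin-coated wells; Read-out basis: percent E-selectin-positive cells; Signal: immunofluorescence imaging; Control set: TNF-alpha, DMSO.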
SIRT5 block: SIRT5 desuccinylase inhibitors, primary screen, biochemical, fluorescence imaging, single point, set 5. NAD-dependent protein deacylase sirtuin-5, mitochondrial (Homo sapiens), Q9NXA8. Purified SirT5, succinyl-peptide AMC, trypsin-coupled fluorescence. inhibition, % at 15 µM. actives 1.1% (n = 330,000). AID 652115, 2013; in the data active = inhibition above about 15%; inconclusive = no clear call, values can overlap the other calls
Hits are given with their value; n = inactive; u = inconclusive; x = not tested or not shown.

SMILES | DENV2 CPE | E-selectin induc | SIRT5 block
C[C@H](CO)N1C[C@H](C)[C@H](CN(C)C(=O)c2ccncc2)OCCCC[C@H](C)Oc2ccc(NS(=O)(=O)c3ccc(F)cc3)cc2C1=O | n | n | n
O=C(CCN1CCCCC1)N[C@@H]1CC[C@@H](CCNS(=O)(=O)c2ccccc2)O[C@H]1CO | n | n | n
CN1CCN(C(=O)C[C@@H]2CC[C@@H]3[C@H](COC[C@@H](O)CN3C(=O)Nc3cc(Cl)cc(Cl)c3)O2)CC1 | n | n | n
COCC(=O)Nc1ccc2c(c1)[C@H]1C[C@H](CC(=O)NCc3cc(F)ccc3F)O[C@H](CO)[C@H]1O2 | n | n | x
C/C=C/c1ccc([C@H]2[C@@H](CO)N3C(=O)CN(C(=O)Nc4ccc(F)cc4)C[C@@H]23)cc1 | n | n | n
C[C@@H]1CN([C@@H](C)CO)C(=O)c2cc(NS(=O)(=O)c3ccccc3)ccc2O[C@@H](C)CCCCO[C@@H]1CN(C)S(=O)(=O)c1cn(C)cn1 | n | n | n
CCC(=O)Nc1ccc2c(c1)OC[C@@H](C)N(CC1CCOCC1)C[C@@H](C)[C@H](OC)CN(C)C2=O | u | n | n
C[C@@H]1CN([C@@H](C)CO)C(=O)c2cc(NC(=O)Cc3cn(C)c4ccccc34)ccc2O[C@H]1CN(C)Cc1ccc(Cl)c(Cl)c1 | n | n | 26
CC(C)NC(=O)Nc1cccc2c1O[C@H](CN(C)C(=O)Nc1ccccc1)[C@H](C)CN([C@H](C)CO)C2=O | 42.4 | n | n
COc1ccc2c3c([nH]c2c1)[C@@H](CO)N(CC1CCOCC1)CC31CN(CC2CCOCC2)C1 | n | n | x
COc1ccc(NC(=O)Nc2ccc3c(c2)C(=O)N([C@H](C)CO)C[C@@H](C)[C@@H](CN(C)Cc2ccncc2)O3)cc1 | n | n | n
COc1cccc(S(=O)(=O)N[C@@H]2C=C[C@H](CC(=O)NCc3ccc(F)cc3)O[C@@H]2CO)c1 | 33.3 | n | n
C=CCN1C(=O)[C@]2(O[C@H](CCn3cc(CCO)nn3)[C@@H]([Si](C)(C)c3ccc(OC)cc3)[C@@H]2C)c2cc(N3C(=O)c4cccc5cccc3c45)ccc21 | n | x | n
CC(=O)CSc1ccc(-c2nc3cc(C)c(C)cc3[nH]2)cn1 | 27 | n | n
COCC#Cc1ccc([C@H]2[C@H]3CN(S(=O)(=O)c4cccc(OC)c4)CCCCN3[C@H]2CO)cc1 | 22.5 | n | n
CN(C)C(=O)c1cccc(-c2ccc3c(c2)[C@@H]2[C@@H](CCN2C(=O)c2cccnc2)[C@@H](CO)N3)c1 | n | n | x
COc1ccc(S(=O)(=O)Nc2ccc3c(c2)C(=O)N([C@H](C)CO)C[C@@H](C)[C@@H](CN(C)C(=O)Nc2cccc4ccccc24)OCCCC[C@@H](C)O3)cc1 | n | n | x
COc1ccc(S(=O)(=O)N[C@H]2C=C[C@@H](CC(=O)NCCc3ccncc3)O[C@H]2CO)cc1 | n | n | 29
CO[C@H](C(=O)N(C)C[C@H]1OCc2ccccc2-c2c(n(C)c3ccccc23)C(=O)N([C@@H](C)CO)C[C@@H]1C)c1ccccc1 | 26 | n | n
CO[C@@H]1CN(C)C(=O)c2cc(NC(=O)c3cnccn3)ccc2OC[C@@H](C)N(CCc2ccccc2)C[C@H]1C | n | n | x
COCC(=O)Nc1ccc2c(c1)OC[C@H](C)N(C(=O)CC1CC1)C[C@H](C)[C@H](OC)CN(C)C2=O | 31 | n | n
CC(C)NC(=O)N(C)C[C@@H]1Oc2c(NC(=O)c3ccc(-c4nccs4)cc3)cccc2C(=O)N([C@@H](C)CO)C[C@H]1C | n | 52.1 | n
CCOc1cc(C(=O)OC(C)C(=O)Nc2ccc(NC(C)=O)cc2)ccc1OCC(=O)N1CCCCC1 (centres undefined) | n | u | n
COc1ccc(S(=O)(=O)N(C)C[C@H]2OCCCC[C@@H](C)Oc3ccc(NS(=O)(=O)c4cccs4)cc3C(=O)N([C@@H](C)CO)C[C@@H]2C)cc1 | n | n | n
C[C@H](NC(=O)C[C@@H]1C[C@@H]2c3cc(NC(=O)NC4CCCCC4)ccc3O[C@@H]2[C@H](CO)O1)c1ccccc1 | n | n | n
SMILES | DENV2 CPE | E-selectin induc | SIRT5 block
O=C(C[C@H]1C[C@H]2c3cc(NC(=O)c4ccc5c(c4)OCO5)ccc3O[C@H]2[C@H](CO)O1)NC1CCCC1 | n | n | n
C[C@@H]1CN([C@@H](C)CO)C(=O)c2cc(NC(=O)Nc3cccc4ccccc34)ccc2O[C@@H]1CN(C)Cc1ccc2c(c1)OCO2 | n | x | n
O=C(N[C@@H](Cc1ccccc1)Cn1cc(CN2C(=O)COC[C@H]2c2ccccc2)nn1)c1ccccc1 | n | x | n
C[C@H](CO)N1C[C@H](C)[C@H](CN(C)C(=O)Nc2ccc(C(F)(F)F)cc2)OCCCC[C@H](C)Oc2ccc(NC(=O)Nc3ccc4c(c3)OCO4)cc2C1=O | n | n | 15
COc1ccc(NC(=O)Nc2cccc3c2O[C@@H](CN(C)C(=O)Nc2ccc(F)cc2)[C@H](C)CN([C@H](C)CO)C3=O)cc1 | n | n | n
CO[C@H]1CN(C)C(=O)c2ccc(NC(C)=O)cc2OC[C@@H](C)N(C(=O)Cc2ccccn2)C[C@H]1C | n | n | n
C[C@H]1CN([C@@H](C)CO)C(=O)c2cccc(NC(=O)Nc3ccc4c(c3)OCO4)c2O[C@@H]1CN(C)C(=O)Nc1ccccc1 | n | n | x
O=C(C[C@@H]1C=C[C@@H](NC(=O)C2CCOCC2)[C@H](CO)O1)Nc1ccccc1 | n | n | n
CN(C[C@@H]1N[C@H](CO)[C@@H]1c1ccc(C#CCC2CCCC2)cc1)S(C)(=O)=O | n | n | n
CCN(CC)CCNC(=O)c1ccc(NC(=O)Cc2ccc(OC)c(S(=O)(=O)N3CCOCC3)c2)cc1 | 40.3 | x | n
C[C@H](CO)N1C[C@H](C)[C@H](CN(C)C(=O)c2ccc3c(c2)OCO3)Oc2cc(/C=C/c3ccccc3)ccc2S1(=O)=O | n | n | 28.7
CCCC(=O)N1CC2(C1)CN(C(=O)C1CCC1)[C@@H](CO)c1[nH]c3cc(OC)ccc3c12 | n | n | n
C[C@@H]1CN([C@H](C)CO)C(=O)c2cc(C3=CCCCC3)cnc2O[C@@H]1CN(C)C(=O)Nc1cccc(F)c1 | n | n | n
O=C(CSc1ccc(Cl)cc1)N1N=CCC1c1ccccc1 (centres undefined) | n | n | n
CCCNC(=O)N1C[C@@H](C)[C@H](OC)CN(C)C(=O)c2ccc(NC(=O)CCC)cc2OC[C@@H]1C | n | n | n
CO[C@@H]1CN(C)C(=O)c2ccc(NC(=O)Nc3ccc4c(c3)OCO4)cc2OC[C@@H](C)N(C)C[C@H]1C | x | n | x
COc1ccccc1NC(=O)N[C@H]1CC[C@H](CCNS(=O)(=O)c2ccc(C)cc2)O[C@H]1CO | 22 | n | n
C[C@@H]1CCCCO[C@H](CN(C)C(=O)Nc2ccc(F)cc2)[C@H](C)CN([C@H](C)CO)C(=O)c2cc(NS(C)(=O)=O)ccc2O1 | n | n | n
COC(=O)[C@@]1(Cc2ccccc2CN=[N+]=[N-])N=C(c2ccc(OCCCO)cc2)O[C@H]1c1ccccc1N=[N+]=[N-] | n | x | n
CC1CCCC(NC(=O)C2N(CCCN3CCCC3)C(=O)C3C(C(=O)Nc4ccc(Cl)cc4)C4C=CC32O4)C1C (centres undefined) | n | n | n
COCC(=O)N1CCC2(CC1)CN(C(=O)Nc1ccccc1F)[C@H](CO)c1[nH]c3cc(OC)ccc3c12 | 25 | n | n
NC(=NC(=O)c1ccc(Cl)cc1)N1N=CCC1c1ccccc1 (centres undefined) | n | x | 16
CCC(=O)N1[C@H](CN(CC)C(C)=O)[C@@H](c2ccc(-c3ccccc3)cc2)[C@@H]1CO | x | n | x
